Laboratory results as given in ChEMBL document CHEMBL1136894, “New antituberculotics originated from salicylanilides with promising in vitro activity against atypical mycobacterial strains” (Bioorg Med Chem, 2009).
Converted amounts (≈) assume the structure as drawn.

How the values were obtained:
[1] = tested on: Mycobacterium tuberculosis; test: Antimycobacterial activity against Mycobacterium tuberculosis CNCTC My 331/88 after 14 days; format: functional; conditions: CNCTC My 331/88, 336 h
Method in brief: (§1)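 Broth dilution in Sula semisynthetic medium, compounds added as DMSO solutions at 250, 125, 62, 32, 16, 8, 4, 2 and 1. Strains came from the Czech National Collection of Type Cultures; the M. tuberculosis inoculum was diluted 10^-3. Cultures were incubated at 37 °C, and MIC was read after 7, 14 and 21 days.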

Mycobacterium kansasii [2] = test: Antimycobacterial activity against Mycobacterium kansasii CNCTC My 235/80 after 21 days; format: functional; conditions: CNCTC My 235/80, 504 h
Method in brief: (§2)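 Compounds were added as DMSO solutions to Sula semisynthetic medium at 250, 125, 62, 32, 16, 8, 4, 2 and 1 µmol/L. Two M. kansasii strains were used: CNCTC My 235/80 and clinical isolate 6509/96, each with strain dilution 10^-4. Incubation was at 37 °C, and MIC was read at 7, 14 and 21 days.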

Mycobacterium kansasii [3] = test: Antimycobacterial activity against Mycobacterium kansasii isolate 6509/96 after 21 days; format: functional; conditions: isolate 6509/96, 504 h; method in brief: as §2
Mycobacterium kansasii [4] = test: Antimycobacterial activity against Mycobacterium kansasii isolate 6509/96 after 7 days; format: functional; conditions: isolate 6509/96, 168 h; method in brief: as §2
Mycobacterium avium [5] = test: Antimycobacterial activity against Mycobacterium avium CNCTC My 330/88 after 21 days; format: functional; conditions: CNCTC My 330/88, 504 h; method in brief: as §1
Mycobacterium kansasii [6] = test: Antimycobacterial activity against Mycobacterium kansasii CNCTC My 235/80 after 14 days; format: functional; conditions: CNCTC My 235/80, 336 h; method in brief: as §2
Mycobacterium kansasii [7] = test: Antimycobacterial activity against Mycobacterium kansasii CNCTC My 235/80 after 7 days; format: functional; conditions: CNCTC My 235/80, 168 h; method in brief: as §2
[8] = tested on: Mycobacterium tuberculosis; test: Antimycobacterial activity against Mycobacterium tuberculosis CNCTC My 331/88 after 21 days; format: functional; conditions: CNCTC My 331/88, 504 h; method in brief: as §1
[9] = Lipophilicity, log K by HPLC; format: physicochemical
Method in brief: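 Capacity factors k were measured by RP-HPLC and log k was calculated from them.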

Mycobacterium kansasii [10] = test: Antimycobacterial activity against Mycobacterium kansasii isolate 6509/96 after 14 days; format: functional; conditions: isolate 6509/96, 336 h; method in brief: as §2
Mycobacterium avium [11] = test: Antimycobacterial activity against Mycobacterium avium CNCTC My 330/88 after 14 days; format: functional; conditions: CNCTC My 330/88, 336 h; method in brief: as §1
HCT-8 = test: Cytotoxicity against human HCT8 cells after 72 hrs by XTT assay; format: functional, cell-based; conditions: HCT-8, 72 h
Method in brief: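 HCT-8 cells were grown in EMEM with 5% FBS at 37 °C under 5% CO2. They were harvested with trypsin, seeded at 2 × 10^5 cells/mL and left 24 h. Medium was then replaced with compound in DMSO. DMSO-only wells served as the viability control and 20% DMSO as the cytotoxic control. Reagent was added for 4 h and absorbance read at 450 nm. Triplicates; EC50 reported.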

[12] = Stability assessed as half life in phosphate buffer at pH 7.4 by UV-visible spectroscopy; format: physicochemical
Method in brief: (§3)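 Compound in methanolic solution (10 or 20 µL) was added to tempered 7 × 10^-2 M phosphate buffer (2 mL) at pH 7.4 or 5.5, 37 °C. The absorbance decrease at 224 nm was followed by UV/vis.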

[13] = Stability assessed as half life in phosphate buffer at pH 5.5 by UV-visible spectroscopy; format: physicochemical; method in brief: as §3
[14] = Selectivity index, ratio of EC50 for human HCT8 cells to MIC for Mycobacterium tuberculosis CNCTC My 331/88; format: functional, HCT-8
Method in brief: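 SI is EC50 in HCT-8 cells divided by the M. tuberculosis MIC. HCT-8 cells were grown in EMEM with 5% FBS at 37 °C under 5% CO₂, trypsinised and seeded at 2 × 10⁵ cells/mL. After 24 h the medium was replaced with compound in DMSO. Controls were DMSO alone and 20% DMSO. Absorbance was read at 450 nm 4 h after reagent addition, in triplicate.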

SMILES | MIC [1] [µM] | MIC (Mycobacterium kansasii [2]) [µM] | MIC (Mycobacterium kansasii [3]) [µM] | MIC (Mycobacterium kansasii [4]) [µM] | MIC (Mycobacterium avium [5]) [µM] | MIC (Mycobacterium kansasii [6]) [µM] | MIC (Mycobacterium kansasii [7]) [µM] | MIC [8] [µM] | log K [9] | MIC (Mycobacterium kansasii [10]) [µM] | MIC (Mycobacterium avium [11]) [µM] | EC50 (HCT-8) [µM] | half-life [12] [min] | half-life [13] [min] | Ratio [14]
C[C@@H](NC(=O)OCc1ccccc1)C(=O)Oc1ccc(Cl)cc1C(=O)Nc1ccc(Cl)c(Cl)c1 | 2 (≈ 1.04 µg/mL) | 16 (≈ 8.35 µg/mL) | 8 (≈ 4.17 µg/mL) | 4 (≈ 2.09 µg/mL) | 32 (≈ 16.7 µg/mL) | 8 (≈ 4.17 µg/mL) | 8 (≈ 4.17 µg/mL) | 4 (≈ 2.09 µg/mL) | 0.938 | 8 (≈ 4.17 µg/mL) | 16 (≈ 8.35 µg/mL) |  |  |  | 
O=C(N[C@@H](Cc1ccccc1)C(=O)Oc1ccc(Cl)cc1C(=O)Nc1ccc(Br)cc1)OCc1ccccc1 | 4 (≈ 2.43 µg/mL) | 8 (≈ 4.86 µg/mL) | 16 (≈ 9.73 µg/mL) | 16 (≈ 9.73 µg/mL) | 16 (≈ 9.73 µg/mL) | 8 (≈ 4.86 µg/mL) | 4 (≈ 2.43 µg/mL) | 8 (≈ 4.86 µg/mL) | 1.1258 | 16 (≈ 9.73 µg/mL) | 16 (≈ 9.73 µg/mL) |  |  |  | 
CC(C)[C@H](NC(=O)OCc1ccccc1)C(=O)Oc1ccc(Cl)cc1C(=O)Nc1ccc(Cl)c(Cl)c1 | 2 (≈ 1.1 µg/mL) | 8 (≈ 4.4 µg/mL) | 8 (≈ 4.4 µg/mL) | 8 (≈ 4.4 µg/mL) | 32 (≈ 17.6 µg/mL) | 4 (≈ 2.2 µg/mL) | 4 (≈ 2.2 µg/mL) | 4 (≈ 2.2 µg/mL) | 1.1567 | 8 (≈ 4.4 µg/mL) | 16 (≈ 8.8 µg/mL) |  |  |  | 
O=C(N[C@@H](Cc1ccccc1)C(=O)Oc1ccc(Cl)cc1C(=O)Nc1cccc(Cl)c1)OCc1ccccc1 | 16 (≈ 9.01 µg/mL) | 32 (≈ 18 µg/mL) | 32 (≈ 18 µg/mL) | 32 (≈ 18 µg/mL) | 62.5 (≈ 35.2 µg/mL) | 32 (≈ 18 µg/mL) | 32 (≈ 18 µg/mL) | 16 (≈ 9.01 µg/mL) | 1.0465 | 32 (≈ 18 µg/mL) | 32 (≈ 18 µg/mL) |  |  |  | 
O=C(N[C@H](Cc1ccccc1)C(=O)Oc1cc(Cl)ccc1C(=O)Nc1ccc(Cl)cc1)OCc1ccccc1 | 4 (≈ 2.25 µg/mL) | 8 (≈ 4.51 µg/mL) | 8 (≈ 4.51 µg/mL) | 4 (≈ 2.25 µg/mL) | 8 (≈ 4.51 µg/mL) | 8 (≈ 4.51 µg/mL) | 4 (≈ 2.25 µg/mL) | 4 (≈ 2.25 µg/mL) | 1.0315 | 8 (≈ 4.51 µg/mL) | 8 (≈ 4.51 µg/mL) | 104 | 22.1 | 17.9 | 26.05
O=C(N[C@H](Cc1ccccc1)C(=O)Oc1ccc(Cl)cc1C(=O)Nc1ccc(Br)cc1)OCc1ccccc1 | 2 (≈ 1.22 µg/mL) | 4 (≈ 2.43 µg/mL) | 8 (≈ 4.86 µg/mL) | 8 (≈ 4.86 µg/mL) | 16 (≈ 9.73 µg/mL) | 4 (≈ 2.43 µg/mL) | 2 (≈ 1.22 µg/mL) | 4 (≈ 2.43 µg/mL) | 1.1267 | 8 (≈ 4.86 µg/mL) | 8 (≈ 4.86 µg/mL) | 35.5 | 34.3 | 32.5 | 10.61
C[C@@H](NC(=O)OCc1ccccc1)C(=O)Oc1ccc(Cl)cc1C(=O)Nc1cccc(Cl)c1 | 8 (≈ 3.9 µg/mL) | 16 (≈ 7.8 µg/mL) | 16 (≈ 7.8 µg/mL) | 8 (≈ 3.9 µg/mL) | 32 (≈ 15.6 µg/mL) | 16 (≈ 7.8 µg/mL) | 16 (≈ 7.8 µg/mL) | 8 (≈ 3.9 µg/mL) | 0.699 | 16 (≈ 7.8 µg/mL) | 32 (≈ 15.6 µg/mL) |  |  |  | 
C[C@@H](NC(=O)OCc1ccccc1)C(=O)Oc1ccc(Cl)cc1C(=O)Nc1ccc(Cl)cc1 | 4 (≈ 1.95 µg/mL) | 16 (≈ 7.8 µg/mL) | 16 (≈ 7.8 µg/mL) | 8 (≈ 3.9 µg/mL) | 16 (≈ 7.8 µg/mL) | 16 (≈ 7.8 µg/mL) | 8 (≈ 3.9 µg/mL) | 4 (≈ 1.95 µg/mL) | 0.7294 | 8 (≈ 3.9 µg/mL) | 16 (≈ 7.8 µg/mL) |  |  |  | 
C[C@H](NC(=O)OCc1ccccc1)C(=O)Oc1ccc(Cl)cc1C(=O)Nc1cccc(Cl)c1 | 4 (≈ 1.95 µg/mL) | 16 (≈ 7.8 µg/mL) | 16 (≈ 7.8 µg/mL) | 8 (≈ 3.9 µg/mL) | 62.5 (≈ 30.5 µg/mL) | 16 (≈ 7.8 µg/mL) | 16 (≈ 7.8 µg/mL) | 8 (≈ 3.9 µg/mL) | 0.6995 | 16 (≈ 7.8 µg/mL) | 32 (≈ 15.6 µg/mL) |  |  |  | 
